The source made the active and inactive calls. No cut-off for these calls is given here.

A short description of series [1]: Reactivity with cysteine at 0.1 mM in 0.1M phosphate buffer assessed as amount of compound unreacted by HPLC.
Series [2] in a line: Induction of nitric oxide release at 10 uM in presence of Schistosoma mansoni recombinant TGR and NADPH. The class given is functional.
Series [3] is described as follows: Induction of nitric oxide release at 10 uM in presence of Schistosoma mansoni recombinant TGR. The series is classed as functional.
Series [4] can be described thus: Induction of nitric oxide release at 10 uM in presence of cysteine. The series is classed as physicochemical.
Series [5] deals with Schistosoma mansoni. Description: Antischistosomal activity against Schistosoma mansoni assessed as induction of parasite mortality after 24 hrs. The class given is functional. Details: concentration or dose not given beside the values. In outline:
(§1)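 Cultured ex vivo worms were exposed to 10 μM compound. Worm effects were scored by visual examination at time points over a 72 h time-course.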

In series [6] the test system is Schistosoma mansoni. As to the kind of experiment: Antischistosomal activity against Schistosoma mansoni assessed as parasite killing after 2 hrs. The class given is functional, organism-based. In short, it runs like this: as §1
Series [7] relates to Schistosoma mansoni. As to the kind of experiment: Antischistosomal activity against Schistosoma mansoni assessed as parasite killing after 4 hrs. The series is classed as functional. In outline: as §1
Series [8] relates to Schistosoma mansoni. As to the kind of experiment: Antischistosomal activity against Schistosoma mansoni assessed as induction of parasite mortality after 72 hrs. On the set-up: concentration or dose not given beside the values. The series is classed as functional. In outline: as §1
The test system of series [9] is Schistosoma mansoni. Description: Antischistosomal activity against Schistosoma mansoni assessed as induction of parasite mortality after 48 hrs. The series is classed as functional. On the set-up: concentration or dose not given beside the values. In outline: as §1
Series [10] concerns Schistosoma mansoni. As to the kind of experiment: Antischistosomal activity against Schistosoma mansoni assessed as induction of parasite mortality after 16 hrs. The class given is functional. Details: concentration or dose not given beside the values. In short, it runs like this:
as §1

Series [11] addresses T1, Thioredoxin reductase 1, cytoplasmic (Rattus norvegicus, UniProt O89049).
T1 sequence (O89049 whole entry): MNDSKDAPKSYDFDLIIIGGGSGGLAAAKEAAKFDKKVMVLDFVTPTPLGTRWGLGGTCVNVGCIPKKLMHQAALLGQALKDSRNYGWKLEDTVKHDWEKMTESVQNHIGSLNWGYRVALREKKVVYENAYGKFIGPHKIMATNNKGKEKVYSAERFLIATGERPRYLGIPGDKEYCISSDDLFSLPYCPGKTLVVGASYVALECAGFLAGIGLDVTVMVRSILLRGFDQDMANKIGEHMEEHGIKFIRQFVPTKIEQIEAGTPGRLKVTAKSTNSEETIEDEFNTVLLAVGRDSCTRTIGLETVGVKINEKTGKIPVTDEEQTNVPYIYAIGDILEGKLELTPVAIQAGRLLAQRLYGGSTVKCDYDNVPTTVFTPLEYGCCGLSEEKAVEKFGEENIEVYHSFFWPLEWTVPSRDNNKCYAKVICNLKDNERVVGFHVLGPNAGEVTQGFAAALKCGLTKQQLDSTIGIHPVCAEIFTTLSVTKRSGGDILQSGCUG
Description: Inhibition of rat recombinant TrxR1 after 10 mins.

Series [12] deals with T2, Thioredoxin glutathione reductase (Schistosoma mansoni, UniProt Q962Y6).
T2 sequence (Q962Y6 whole entry): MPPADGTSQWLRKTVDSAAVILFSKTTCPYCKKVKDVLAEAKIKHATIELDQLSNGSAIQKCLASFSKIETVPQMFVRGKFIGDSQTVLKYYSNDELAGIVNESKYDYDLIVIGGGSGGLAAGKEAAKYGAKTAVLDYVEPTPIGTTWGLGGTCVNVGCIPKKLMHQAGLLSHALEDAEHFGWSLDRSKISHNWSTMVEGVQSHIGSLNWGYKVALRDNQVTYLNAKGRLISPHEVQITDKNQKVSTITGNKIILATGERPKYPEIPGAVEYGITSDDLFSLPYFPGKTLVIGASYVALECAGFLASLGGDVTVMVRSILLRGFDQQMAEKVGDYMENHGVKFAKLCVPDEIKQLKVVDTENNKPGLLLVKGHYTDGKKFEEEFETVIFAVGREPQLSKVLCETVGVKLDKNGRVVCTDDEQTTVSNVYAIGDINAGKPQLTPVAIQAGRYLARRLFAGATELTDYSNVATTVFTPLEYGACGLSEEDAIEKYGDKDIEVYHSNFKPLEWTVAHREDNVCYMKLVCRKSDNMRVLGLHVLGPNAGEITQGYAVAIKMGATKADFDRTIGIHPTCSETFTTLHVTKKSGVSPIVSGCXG
As to the kind of experiment: Inhibition of Schistosoma mansoni TGR.

The test system of series [13] is Schistosoma mansoni. Description: Antischistosomal activity against Schistosoma mansoni assessed as induction of parasite mortality after 8 hrs. The series is classed as functional. Details: concentration or dose not given beside the values. In short, it runs like this: as §1
The target in series [14] is T3, Glutathione reductase, mitochondrial (Homo sapiens, UniProt P00390).
T3 sequence (P00390 whole entry): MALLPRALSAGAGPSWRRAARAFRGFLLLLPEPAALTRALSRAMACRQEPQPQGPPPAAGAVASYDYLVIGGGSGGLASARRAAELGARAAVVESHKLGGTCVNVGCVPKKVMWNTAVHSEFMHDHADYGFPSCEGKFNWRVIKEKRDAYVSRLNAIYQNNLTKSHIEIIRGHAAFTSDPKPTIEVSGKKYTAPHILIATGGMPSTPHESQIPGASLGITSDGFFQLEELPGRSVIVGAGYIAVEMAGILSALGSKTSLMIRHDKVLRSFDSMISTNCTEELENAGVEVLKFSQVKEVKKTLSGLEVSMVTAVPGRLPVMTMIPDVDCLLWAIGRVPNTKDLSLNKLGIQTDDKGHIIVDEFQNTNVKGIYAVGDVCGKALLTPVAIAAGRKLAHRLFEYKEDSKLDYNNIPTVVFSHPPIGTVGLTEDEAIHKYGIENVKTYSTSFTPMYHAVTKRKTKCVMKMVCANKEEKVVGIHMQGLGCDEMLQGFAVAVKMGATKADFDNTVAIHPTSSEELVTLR
Description: Inhibition of human recombinant GR after 15 mins in presence of NADPH.

Take `N#Cc1no[n+]([O-])c1-c1ccccc1`: the outcome in series [1] was Active. For the same compound, the results for the Activity in series [2], in [3] and in series [4] were 5%, under 1% and 10%, respectively.

Turning to `COc1ccccc1-c1no[n+]([O-])c1C#N`, the Activity in the series with Schistosoma mansoni [5] is on record as 40%; in the series on Schistosoma mansoni [8], 60%; in the series with Schistosoma mansoni [9] it was 50%; in the series on Schistosoma mansoni [10], 11%. Moreover, the result in the series on Schistosoma mansoni [6] and in the series with Schistosoma mansoni [7] was inactive.

Regarding `N#Cc1c(-c2ccco2)no[n+]1[O-]`, the Activity with Schistosoma mansoni [5] came out at 70%; in series [2] it was 16%; in [3], 2%; in series [4], 60%; in the series with Schistosoma mansoni [8], 100%; in the series on Schistosoma mansoni [13] it was 10%. Besides, the results for the Activity in the series on Schistosoma mansoni [9] and in the series on Schistosoma mansoni [10] were 100% and 40%, respectively. Further, the outcome in the series on Schistosoma mansoni [6] and with Schistosoma mansoni [7] was inactive. Moreover, the IC50 in series [11] was 350 µM; in series [12], 2.8 µM; in series [14] it was over 50 µM.

Take `COc1ccc(-c2no[n+]([O-])c2C#N)cc1`: the Activity worked out at 29% with Schistosoma mansoni [5]; 10% in series [2]; 2% in [3]; 55% in series [4]; 100% with Schistosoma mansoni [8]; 60% in the series on Schistosoma mansoni [9]. In addition, the Activity in the series with Schistosoma mansoni [10] was 10%. In addition, the result in the series on Schistosoma mansoni [6], in the series on Schistosoma mansoni [7] and in the series with Schistosoma mansoni [13] was inactive. The results for the IC50 in [11] and in [14] were over 400 µM and over 50 µM, respectively.

Consider `N#Cc1c(-c2cccc(C(F)(F)F)c2)no[n+]1[O-]`, for which the Activity was 54% in the series with Schistosoma mansoni [5]; 20% in series [2]; 2% in series [3]; 78% in series [4]; 100% in the series with Schistosoma mansoni [8]; 7% in the series on Schistosoma mansoni [13]. The Activity in the series with Schistosoma mansoni [9] amounted to 100%; in the series with Schistosoma mansoni [10], 25%. Moreover, the result in the series with Schistosoma mansoni [6] and with Schistosoma mansoni [7] was inactive. The values for the IC50 in series [11] and in series [14] were 250 µM and over 50 µM, respectively.

For the compound `N#Cc1c(-c2ccc(C(F)(F)F)cc2)no[n+]1[O-]`, the Activity in the series with Schistosoma mansoni [5] was 64%; in series [2] it was 22%; in series [3] it was 2%; in series [4] it was 80%; in the series with Schistosoma mansoni [8], 100%; in the series with Schistosoma mansoni [13] it was 12%. Moreover, the figures for the Activity in the series with Schistosoma mansoni [9] and in the series with Schistosoma mansoni [10] were 80% and 20%, respectively. The outcome in the series on Schistosoma mansoni [6] and with Schistosoma mansoni [7] was inactive. In addition, the IC50 in series [11] was under 12.5 µM; in [14], 45.3 µM.

For the compound `NC(=O)c1c(-c2ccccc2)no[n+]1[O-]`, the Activity in the series with Schistosoma mansoni [5] came out at 60%; with Schistosoma mansoni [8], 100%; in the series with Schistosoma mansoni [13], 12%; with Schistosoma mansoni [9], 100%; in the series with Schistosoma mansoni [10], 27%. The result with Schistosoma mansoni [6] and with Schistosoma mansoni [7] was inactive. In addition, the IC50 in series [11] is over 400 µM; in series [12] it was 17.8 µM; in series [14] it was over 50 µM.

With `O=C(O)c1c(-c2ccccc2)no[n+]1[O-]`, the result in the series on Schistosoma mansoni [5], in the series with Schistosoma mansoni [6], in the series with Schistosoma mansoni [7], in the series on Schistosoma mansoni [8], with Schistosoma mansoni [13] and in the series on Schistosoma mansoni [9] was inactive. Moreover, the outcome in the series on Schistosoma mansoni [10] was inactive. In addition, the results for the IC50 in series [11], in [12] and in series [14] were over 400 µM, 0.63 µM and over 50 µM, respectively. Moreover, the results for the Activity in series [2], in series [3] and in series [4] were 7%, 2% and 10%, respectively.

Take `COc1cccc(-c2no[n+]([O-])c2C#N)c1`: the Activity in the series with Schistosoma mansoni [5] is 7%; in series [2] it was 9%; in series [3], 2%; in series [4] it was 52%; with Schistosoma mansoni [8], 20%; with Schistosoma mansoni [9], 12%. The outcome in the series with Schistosoma mansoni [6], in the series with Schistosoma mansoni [7], in the series with Schistosoma mansoni [13] and in the series with Schistosoma mansoni [10] was inactive. Moreover, the results for the half-maximal inhibitory concentration (IC50) in series [11] and in [14] were over 400 µM and over 50 µM, respectively.

On to `N#Cc1c(-c2ccc(F)cc2)no[n+]1[O-]`, for which the Activity is 72% in the series with Schistosoma mansoni [5]; 13% in series [2]; under 1% in series [3]; 50% in [4]; 100% in the series with Schistosoma mansoni [8]; 5% in the series on Schistosoma mansoni [13]. In addition, the Activity in the series with Schistosoma mansoni [9] came to 100%; in the series on Schistosoma mansoni [10], 15%. The result in the series with Schistosoma mansoni [6] and in the series on Schistosoma mansoni [7] was inactive. The IC50 in [11] was 300 µM; in [14] it was over 50 µM.

`Cc1ccc(-c2no[n+]([O-])c2C#N)cc1`: the Activity in the series on Schistosoma mansoni [5] was determined as 50%; in [2] it was 15%; in series [3] it was 1%; in [4], 58%; in the series on Schistosoma mansoni [8] it was 70%; with Schistosoma mansoni [9], 55%. In addition, in the series with Schistosoma mansoni [10], the Activity stood at 15%. In addition, the outcome in the series with Schistosoma mansoni [6], in the series with Schistosoma mansoni [7] and in the series on Schistosoma mansoni [13] was inactive. In addition, the IC50 in series [11] was over 400 µM; in series [14], over 50 µM.

Consider `N#Cc1c(-c2cccc(Br)c2)no[n+]1[O-]`, for which the Activity in the series on Schistosoma mansoni [5] amounted to 100%; in series [2] it was 19%; in [3], 2%; in [4] it was 70%; in the series with Schistosoma mansoni [8] it was 100%; with Schistosoma mansoni [13] it was 20%. Also, the Activity in the series on Schistosoma mansoni [9] was found to be 100%; in the series on Schistosoma mansoni [10], 39%. Further, the outcome in the series on Schistosoma mansoni [6] and with Schistosoma mansoni [7] was inactive. Also, the results for the IC50 in series [11] and in [14] were 150 µM and over 50 µM, respectively.

Regarding `[O-][n+]1onc(-c2ccccc2)c1CO`, the IC50 is over 400 µM in [11] and over 50 µM in [14].

As to `N#Cc1c(-c2cccc(O)c2)no[n+]1[O-]`, the outcome in the series on Schistosoma mansoni [5], in the series on Schistosoma mansoni [6], in the series with Schistosoma mansoni [7], in the series with Schistosoma mansoni [8], with Schistosoma mansoni [9] and in the series with Schistosoma mansoni [10] was inactive.

For `N#Cc1nonc1-c1ccccc1`, the values for the Activity in series [2], in series [3] and in series [4] were 3%, under 1% and 7%, respectively.

What is called IC50 is the concentration that inhibits the measured activity by half.

Values taken from ChEMBL document CHEMBL1155233, “Structure mechanism insights and the role of nitric oxide donation guide the development of oxadiazole-2-oxides as therapeutic agents against schistosomiasis” (J Med Chem, 2009).
